Measured values published in ChEMBL document CHEMBL4138245, “Design and synthesis of novel quinacrine-[1,3]-thiazinan-4-one hybrids for their anti-breast cancer activity” (Eur J Med Chem, 2018).
Active and inactive are the calls of the source. The rule behind the calls is not given here.

What was measured:
[1] = Selectivity index, ratio of compound concentration for cell killing activity in human 184B5 cells to compound concentration for cell killing activity in human MDA-MB-468 cells; format: toxicity, cell-based; conditions: 184B5 cells versus MDA-MB-468 cells, read-out: Selectivity Index
MDA-MB-231 [2] = experiment: Antiproliferative activity against human MDA-MB-231 cells assessed as compound concentration required to show complete inhibition of cell viability up to 96 hrs by SRB assay; format: functional
[3] = Selectivity index, ratio of compound concentration for cell killing activity in human MCF10A cells to compound concentration for cell killing activity in human MCF7 cells; format: toxicity, cell-based; conditions: MCF10A cells versus MCF7 cells, read-out: Selectivity Index
[4] = Selectivity index, ratio of compound concentration for cell killing activity in human MCF10A cells to compound concentration for cell killing activity in human SK-BR-3 cells; format: toxicity, cell-based; conditions: MCF10A cells versus SK-BR-3 cells, read-out: Selectivity Index
[5] = target: Serine/threonine-protein kinase mTOR (Homo sapiens) (UniProt P42345); experiment: Inhibition of mTOR pathway in human MCF7 cells assessed as reduction in S6K phosphorylation at Thr389 residue at 2 uM after 24 hrs by Western blot method; format: cell-based
MCF7 [6] = experiment: Antiproliferative activity against human MCF7 cells after 48 hrs by SRB assay; format: functional, cell-based; conditions: MCF7, 48 h
Procedure, shortened: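 SRB assay: 5,000-10,000 cells/well plated, 24 h at 37 °C/5% CO2 before drug; seven concentrations from 100 μM down (two- to ten-fold serial dilutions, DMSO ≤0.1% final) for 48 h; TCA fixation (10% final, 60 min, 4 °C), 0.4% SRB in 1% acetic acid, solubilized in 10 mM Tris base, absorbance 515-564 nm; growth = (Ti−Tz)/(C−Tz)×100; IC50 from sigmoidal variable-slope fit; triplicates, ≥2 independent experiments.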

[7] = target: Serine/threonine-protein kinase mTOR (Homo sapiens) (UniProt P42345); experiment: Inhibition of mTOR pathway in human MCF7 cells assessed as reduction in 4EBP1 phosphorylation at Thr37/Thr46 residues at 2 uM after 6 hrs by Western blot method; format: cell-based
[8] = Selectivity index, ratio of compound concentration for cell killing activity in human 184B5 cells to compound concentration for cell killing activity in human NCI-H1975 cells; format: toxicity, cell-based; conditions: 184B5 cells versus NCI-H1975 cells, read-out: Selectivity Index
MCF7 [9] = experiment: Downregulation of Cyclin-B protein expression in human MCF7 cells at 2 uM after 24 to 72 hrs by Western blot method; format: functional, cell-based
LNCaP = experiment: Antiproliferative activity against human LNCAP cells assessed as compound concentration required to show complete inhibition of cell viability up to 96 hrs by SRB assay; format: functional
MDA-MB-468 = experiment: Antiproliferative activity against human MDA-MB-468 cells assessed as compound concentration required to show complete inhibition of cell viability up to 96 hrs by SRB assay; format: functional
[10] = target: Serine/threonine-protein kinase Chk2 (Homo sapiens) (UniProt O96017); experiment: Induction of CHK2 phosphorylation at T68 residue in human MCF7 cells at 2 uM after 12 to 48 hrs by Western blot method; format: cell-based
Sequence of Serine/threonine-protein kinase Chk2 (Homo sapiens) (O96017 whole entry): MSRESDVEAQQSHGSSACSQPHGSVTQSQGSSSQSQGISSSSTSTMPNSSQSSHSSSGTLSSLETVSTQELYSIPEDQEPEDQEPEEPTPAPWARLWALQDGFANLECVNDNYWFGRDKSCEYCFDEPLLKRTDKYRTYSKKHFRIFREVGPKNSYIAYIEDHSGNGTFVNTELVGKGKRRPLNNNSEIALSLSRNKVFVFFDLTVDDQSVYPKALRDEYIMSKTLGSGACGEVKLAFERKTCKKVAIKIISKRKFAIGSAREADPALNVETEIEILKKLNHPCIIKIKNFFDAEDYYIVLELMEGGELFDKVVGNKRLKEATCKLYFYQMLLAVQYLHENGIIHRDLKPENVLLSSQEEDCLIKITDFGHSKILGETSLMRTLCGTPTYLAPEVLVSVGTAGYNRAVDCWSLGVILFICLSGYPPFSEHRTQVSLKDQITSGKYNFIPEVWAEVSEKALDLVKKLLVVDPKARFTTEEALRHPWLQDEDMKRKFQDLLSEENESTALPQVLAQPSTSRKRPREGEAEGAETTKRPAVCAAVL

MDA-MB-231 [11] = experiment: Cell cycle arrest in human MDA-MB-231 cells assessed as accumulation at sub-G1 phase at 2 uM after 48 hrs by propidium iodide staining based flow cytometry; format: functional
Procedure, shortened: (§1)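 MCF7, MDA-MB231 and non-cancer 184B5 breast cells exposed to 2 μM for 48 h, then cell-cycle analysis by flow cytometry; duplicates, repeated three times.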

[12] = Selectivity index, ratio of compound concentration for cell killing activity in human 184B5 cells to compound concentration for cell killing activity in human BT20 cells; format: toxicity, cell-based; conditions: 184B5 cells versus BT20 cells, read-out: Selectivity Index
[13] = Selectivity index, ratio of compound concentration for cell killing activity in human 184B5 cells to compound concentration for cell killing activity in human SK-BR-3 cells; format: toxicity, cell-based; conditions: 184B5 cells versus SK-BR-3 cells, read-out: Selectivity Index
MCF7 [14] = experiment: Anticlonogenic activity against human MCF7 cells at 0.39 to 1.5 uM after 12 hrs by crystal violet staining based assay; format: functional, cell-based
Procedure, shortened: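 Clonogenic assay: 1000 cells/well seeded, treated after overnight attachment for 12 h, then medium replaced and cells grown until control colonies were large enough; colonies stained with crystal violet.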

[15] = Selectivity index, ratio of compound concentration for cell killing activity in human MCF10A cells to compound concentration for cell killing activity in human MDA-MB-468 cells; format: toxicity, cell-based; conditions: MCF10A cells versus MDA-MB-468 cells, read-out: Selectivity Index
[16] = Selectivity index, ratio of compound concentration for cell killing activity in human 184B5 cells to compound concentration for cell killing activity in human MCF7 cells; format: toxicity, cell-based; conditions: 184B5 cells versus MCF7 cells, read-out: Selectivity Index
[17] = Selectivity index, ratio of compound concentration for cell killing activity in human 184B5 cells to compound concentration for cell killing activity in human BT474 cells; format: toxicity, cell-based; conditions: 184B5 cells versus BT474 cells, read-out: Selectivity Index
MDA-MB-231 [18] = experiment: Cell cycle arrest in human MDA-MB-231 cells assessed as accumulation at S phase at 2 uM after 48 hrs by propidium iodide staining based flow cytometry; format: functional; procedure, shortened: as §1
MCF-10A = experiment: Antiproliferative activity against human MCF10A cells assessed as compound concentration required to show complete inhibition of cell viability up to 96 hrs by SRB assay; format: cell-based
MDA-MB-231 [19] = experiment: Potency index, ratio of cisplatin IC50 to compound IC50 for antiproliferative activity against human MDA-MB-231 cells; format: functional
MDA-MB-453 = experiment: Antiproliferative activity against human MDA-MB-453 cells assessed as compound concentration required to show complete inhibition of cell viability up to 96 hrs by SRB assay; format: functional
[20] = Selectivity index, ratio of compound concentration for cell killing activity in human MCF10A cells to compound concentration for cell killing activity in human LNCAP cells; format: toxicity, cell-based; conditions: MCF10A cells versus LNCAP cells, read-out: Selectivity Index
MCF7 [21] = experiment: Cell cycle arrest in human MCF7 cells assessed as DNA content at 2 uM after 6 hrs by BrdU incorporation assay (reference value: 31.6%); format: functional

In the case of `COc1ccc2nc3cc(Cl)ccc3c(NCCCN3C(=O)CCSC3c3cccs3)c2c1` (stereo not given), the selectivity ratio [1] is reported as 3 to 6, the Activity (MDA-MB-231 [2]) is reported as 2 µM and the selectivity ratio [3] is reported as 3 to 6. The selectivity ratio [4] was 3 to 6, the inhibition [5] was “Active” and the IC50 (MCF7 [6]) was 690 nM. For the same compound, the inhibition [7] was “Active”, the selectivity ratio [8] was 3 to 6 and the Activity (MCF7 [9]) was “Active”. For the same compound, the Activity (LNCaP) was 2 µM, the Activity (MDA-MB-468) was 2 µM and the Activity [10] was “inactive”. The Activity (MDA-MB-231 [11]) was “Active”, the selectivity ratio [12] was 3 to 6 and the selectivity ratio [13] was 3 to 6. The Activity (MCF7 [14]) was “Active”, the selectivity ratio [15] was 3 to 6 and the selectivity ratio [16] was 3 to 6. For the same compound, the selectivity ratio [17] was 3 to 6, the Activity (MDA-MB-231 [18]) was “Active” and the Activity (MCF-10A) was greater than 6 µM. For the same compound, the “Ratio IC50” value (MDA-MB-231 [19]) was 8.4, the Activity (MDA-MB-453) was 2 µM and the selectivity ratio [20] was 3 to 6. For the same compound, the Activity (MCF7 [21]) was 3.7%.
